Calls of active or inactive are those of the source. The calls are words filed in the database; no cut-off is given here.
Legend:
Rattus norvegicus = species on record: Rattus norvegicus; assay: Uptake in the thyroid or any of the other tissues tested in rats; NS- No significant activity; assay type: functional, organism-based; details: Thyroid gland
Outline: (§1)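 Female Fischer 344 rats (10–12 weeks, 170–200 g, food and water ad libitum) received 7.95 μCi of the 125I-labeled barbiturate (sp act ~155 mCi/mmol) in filtered pH 7.4 phosphate buffer via lateral tail vein under ether anesthesia. Four rats per time point were killed at 2 min to 1 day. Thyroid and other organs were excised, rinsed, blotted, weighed and gamma-counted as % injected dose/g.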

[1] = In vivo deiodination was determined; Resistant; assay type: functional, organism-based; outline: as §1

Q: With `CCOC(=O)C(CC)(CCC/C=C/I)C(=O)O` (configuration not stated) as the molecule, how does the Activity (Rattus norvegicus) read?
A: inactive

Q: What about the Activity [1] of the same molecule?
A: Resistant
